In the library only some 2.5% were active in any assay of this set; here they are far more common.
SENP1 FRET inh: inhibitors of human SENP1 SUMO protease catalytic domain. recombinant SENP1 catalytic domain, CyPet-SUMO1-YPet FRET cleavage. 360,000 tested, 0.21% active. Q9P0U3. inhibition, % at 10 µM;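 active = inhibition at least 30% at 10 µM, raw YFP signal under a set limit, fluorescence ratio 0.5 to 1.5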;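 also: 0% = enzyme with DMSO and 100% = no enzyme wells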
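Test system: hSENP1 catalytic domain, recombinant; Amount: 20 pM final SENP1 enzyme; Medium: Tris pH 8 buffer plus EDTA, NaCl, BME, BSA, NP40, catalase; Schedule: 50 min enzyme reaction, room temperature, light-protected; Technique: FRET fluorescence in CFP and YFP emission channels; Controls: no-enzyme wells low, DMSO-plus-enzyme wells high control.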
GRK2 aptamer HTS: inhibitors of human GRK2 displacing RNA aptamer | P25098 | inhibition of aptamer binding, % at 10 µM | 330,000 tested, 0.59% active | AID 488847 | bead flow cytometry, FAM-aptamer displacement from GRK2;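 active = inhibition of aptamer binding above 40%, roughly 3 SD of noise, on plates passing a quality check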;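 also: median bead fluorescence of bound FAM aptamer so fluorescent compounds give negative values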
Target sequence (P25098 whole entry, looked up): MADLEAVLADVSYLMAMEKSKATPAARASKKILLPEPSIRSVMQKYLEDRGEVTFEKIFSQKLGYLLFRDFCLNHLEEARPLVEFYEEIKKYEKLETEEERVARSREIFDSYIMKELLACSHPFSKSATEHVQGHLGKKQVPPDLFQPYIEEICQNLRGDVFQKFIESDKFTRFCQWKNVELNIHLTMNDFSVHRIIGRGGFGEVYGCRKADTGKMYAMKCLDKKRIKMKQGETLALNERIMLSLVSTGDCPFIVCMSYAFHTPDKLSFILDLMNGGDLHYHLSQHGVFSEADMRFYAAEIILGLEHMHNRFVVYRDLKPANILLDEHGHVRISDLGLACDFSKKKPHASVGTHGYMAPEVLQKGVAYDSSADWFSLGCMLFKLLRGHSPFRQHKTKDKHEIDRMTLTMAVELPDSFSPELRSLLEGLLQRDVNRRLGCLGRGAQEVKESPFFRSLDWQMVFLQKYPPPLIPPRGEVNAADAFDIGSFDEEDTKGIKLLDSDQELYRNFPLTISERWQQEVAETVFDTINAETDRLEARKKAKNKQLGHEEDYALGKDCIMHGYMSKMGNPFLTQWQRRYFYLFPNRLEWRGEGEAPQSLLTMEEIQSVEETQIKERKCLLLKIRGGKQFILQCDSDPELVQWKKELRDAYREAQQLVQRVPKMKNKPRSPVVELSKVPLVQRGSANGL
ABHD5-PLIN5 inh: inhibitors of human ABHD5-perilipin-5 interaction; Q00G26+Q8WTS1; Split G. princeps luciferase complementation, luminescence, 4 h; inhibition, % at 4 µM; 360,000 tested, 0.78% active; AID 602281;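 active = inhibition above the mean inhibition across every tested compound plus 3 SD, cut at about 22% in these data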;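 also: 0% = DMSO only wells and the 100% control is not disclosed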
NadD block: blocks S. aureus nicotinate mononucleotide adenylyltransferase | purified NadD enzyme, colorimetric absorbance read-out | inhibition, % at 20 µM | 360,000 tested, 0.78% active | AID 602399; in the data active = inhibition above about 26%
Beta2AR agonist: agonists of human beta-2 adrenergic receptor inducing internalization; response, % (concentration not given with the values); 340,000 tested, 0.43% active; Am2.2-beta2AR cells, FAP receptor internalization, flow cytometry;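 active = response above a set limit, near 3 SD of response in nonfluorescent compounds, cut at about 42% in these data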
Active calls of the source: *; i = inactive; x = no result given.

SMILES | SENP1 FRET inh | GRK2 aptamer HTS | ABHD5-PLIN5 inh | NadD block | Beta2AR agonist
Nc1cccc(C(=O)OCC(=O)Nc2cccc3c2C(=O)c2ccccc2C3=O)c1 | 33* | 0 | 1 | -2 | 16
COc1cccc(/C=N/NC(=O)c2[nH]c(C)c(C(=O)N/N=C/c3cccc(OC)c3O)c2C)c1O | 21 | 0 | 6 | 35* | 24
CCCCCOc1ccc(Br)cc1/C(C)=N/NC1=NCCN1 | 1 | 0 | 7 | 2 | 44*
Cc1ccc(NC(=O)COc2coc(CN3CCc4ccccc43)cc2=O)cc1Cl | -1 | 0 | -8 | 8 | -1
COc1ccccc1C(=O)NC(=O)COC(=O)C1(C)CC1(Cl)Cl (centres undefined) | -1 | 0 | -2 | 2 | 2
Cc1cccc(C)c1NC(=O)c1cccc2c1C(=O)N(C1CCCCC1)C2 | 2 | 4 | -1 | -1 | -7
COc1ccc(N=C2NC(=O)/C(=C\C=C\c3ccco3)S2)cc1 | -3 | x | 22* | 36* | 8
COc1cccc(OCCOc2ccc(/C=C3\C(=N)N4N=C(S(C)(=O)=O)SC4=NC3=O)cc2OC)c1 | -9 | 0 | 6 | 29 | 7
N#Cc1ccc(OCC(=O)OCC(=O)c2ccc[nH]2)cc1 | 0 | x | 1 | 1 | 49*
N#CC1=C(N)OC2=C(CC/C2=C\c2ccccc2)C1c1ccccc1 (centres undefined) | -23 | 0 | 1 | 33* | -173
CCOC(=O)C(C#N)=CN1CCNc2ccccc21 | 2 | x | 6 | -1 | 9
COc1ccc2nc(N3C(=O)/C(=C/c4ccc(Cl)cc4)NC3=S)sc2c1 | 33* | x | 0 | 28 | 20
NC(=S)Nc1ccc(S(=O)(=O)c2ccc(NC(N)=S)cc2)cc1 | 0 | 3 | -1 | -3 | -11
COc1ccc(OC)c(-c2c3cc(O)c(=O)cc-3oc3cc(O)c(O)cc23)c1 | 12 | 0 | 16 | 39* | -217
COCCn1c(-c2ccc(SC)cc2)nc2c1c(=O)[nH]c(=O)n2CC(C)C | 1 | 0 | 3 | -3 | -18
Oc1ccccc1-c1nc(NCCN2CCOCC2)c2ccccc2n1 | 2 | 2 | 22* | -6 | 26
O=C(NCCN1C(=O)S/C(=C\c2ccc(Cl)c(Cl)c2)C1=O)C1COc2ccccc2O1 (centres undefined) | -2 | 0 | 1 | 16 | -3
CCCCn1c(SCC(=O)Nc2sc3c(c2C(N)=O)CCC3)nnc1-c1ccccc1 | -12 | 4 | 22* | 4 | -6
Clc1cccc(CSc2nnc(-c3ccccn3)n2Cc2ccco2)c1 | -6 | 3 | 23* | 1 | -1
C=CCC[C@@H](Cc1ccc(F)cc1)C(=O)OC[C@@H](NC(=O)[C@@H](CC=C)CC(=O)N[C@@H](CO)Cc1ccccc1)C(C)(C)C | 2 | 1 | -7 | -6 | 3
COc1cc([N+](=O)[O-])cc(/C=N/NC(=O)c2cc(C)nc3ccccc23)c1O | 40* | 0 | 3 | 4 | 16
O=C(CSc1nnc2scc(-c3ccccc3)n12)Nc1nsc(-c2ccccc2)n1 | 2 | 0 | 1 | 6 | -7
COc1ccc(-c2nc(-n3c(C)c(C(C)=O)c(C(C)=O)c3C)sc2C)cc1 | 1 | 78* | 4 | 2 | 3
O=C1CCCC2=C1C(c1ccccc1)C1C(=O)c3ccccc3C1=N2 (centres undefined) | -6 | 4 | 9 | -1 | -11
CNC(=O)C1(C)CCN1C(=O)Cc1ccc(C(C)C)cc1 (centres undefined) | 3 | x | 4 | -2 | x
SMILES | SENP1 FRET inh | GRK2 aptamer HTS | ABHD5-PLIN5 inh | NadD block | Beta2AR agonist
CC(C)[C@H](NC(=O)c1ccccc1)C(=O)OCC(=O)c1ccc(S(=O)(=O)N2CCCCC2)cc1 | 2 | 0 | 5 | -3 | -1
CC1=CC(=O)c2c(O)ccc(O)c2C1=O | x | 46* | x | x | x
Oc1ccc(N=C/C=C/c2cccc(Br)c2)cc1-c1nc2ccccc2s1 | -26 | 85* | 19 | 41* | 3
CCc1ccc2nc(SCC(=O)N3CC(=O)Nc4ccccc43)c(C#N)cc2c1 | 32* | 4 | 3 | 15 | -14
COc1cc(/C=C2\C(=N)N3N=C(S(C)(=O)=O)SC3=NC2=O)cc(OC)c1OCCOc1ccccc1C | -3 | 24 | 5 | 26* | 3
O=C(Nc1ccccc1Cc1ccccc1)c1oc2ccccc2c1COc1ccccc1 | 2 | 22 | 9 | 0 | 1
COc1cc(/C=C2\CCC/C(=C\c3ccc(O)c(OC)c3)C2=O)ccc1O | -24 | 0 | 10 | 0 | 43*
O=C(c1cccc(NS(=O)(=O)c2ccc(Br)cc2)c1)N1CCN(c2ccccc2O)CC1 | 0 | x | -14 | 14 | 4
S=C(NCCCN1CCOCC1)N1CCN(c2nc(-c3ccccc3)cs2)CC1 | 0 | 0 | 14 | -7 | 7
Nc1nnnn1/N=C/C=C/c1ccccc1 | 2 | 1 | 3 | 1 | 2
Cc1ccc2nc(-c3cccs3)oc(=O)c2c1 | 2 | 2 | 9 | -3 | 4
Nc1ccc(N)c(C(=O)O)c1 | 38* | 88* | -6 | 33* | 7
CCOc1ccc(/C=C2/SC(=O)NC2=S)cc1 | -8 | 6 | 1 | 1 | 11
COc1cc(/C=C2\CC(C(C)(C)C)C/C(=C\c3cc(OC)c(OC)c(OC)c3)C2=O)cc(OC)c1OC (centres undefined) | 37* | 0 | 12 | -5 | 12
CCC1=NN2C(=N)/C(=C/c3ccc(OS(=O)(=O)c4ccccc4)c(OC)c3)C(=O)N=C2S1 | -8 | 0 | -7 | 82* | 13
Cc1cccc(NC(=O)CN2C(=O)N/C(=C/c3cc(C)n(C(C)C)c3C)C2=O)c1 | -33 | 1 | -1 | 34* | -4
CC1CCCC(NC(=O)NC(=O)COC(=O)C2=NN(c3ccccc3)C(=O)CC2)C1C (centres undefined) | 3 | 3 | 2 | 2 | 0
COc1ccc(/C=N\NC(=O)c2cc(O)c(O)c(O)c2)cc1CN1CCN(c2ccc(F)cc2)CC1 | -2 | 8 | 22* | 41* | 2
CC(C)(C)c1cc(-c2csc(Nc3ccccc3)[n+]2Cc2ccc(C(=O)O)cc2)cc(C(C)(C)C)c1O | 1 | 0 | -2 | 66* | 30
CC(C)(C)c1ccc(C(O)CCCN2CCC(C(O)(c3ccccc3)c3ccccc3)CC2)cc1 (centres undefined) | -1 | 0 | -3 | 6 | 64*
O=C(NN=C1CCN(Cc2ccccc2)CC1)c1cc2ccccc2cc1O | 7 | 0 | 3 | 42* | 2
COc1cc(/C=C2\C(=O)N(c3ccccc3)N=C2C)ccc1Oc1ccc([N+](=O)[O-])cc1[N+](=O)[O-] | 2 | 4 | 8 | 36* | 22
CCC(C(=O)OCC(=O)N1CCN(S(=O)(=O)c2ccc(C)cc2C)CC1)c1ccccc1 (centres undefined) | 2 | 2 | -1 | -6 | 1
CCN(Cc1ccncc1)Cc1cn(C)nc1-c1ccc(Oc2ccccc2)cc1 | 1 | 0 | 1 | 0 | -5
CCCC1=NN2C(=N)/C(=C\c3cc(C)n(-c4cccc(C)c4)c3C)C(=O)N=C2S1 | -102 | 4 | -2 | 53* | 11
O=C(O)CC1(O)C(=O)N(Cc2ccccc2)c2ccccc21 (centres undefined) | 2 | 0 | -1 | 0 | -3

Assay outcomes (PubChem BioAssay)
